Measured values: ChEMBL document CHEMBL1926649, “New cholesterol esterase inhibitors based on rhodanine and thiazolidinedione scaffolds” (Bioorg Med Chem, 2011)

Columns and labels:
Acetylcholinesterase = Acetylcholinesterase (Electrophorus electricus, UniProt O42275); assay: Inhibition of Electrophorus electricus acetylcholinesterase preincubated for 15 mins by spectrophotometry
[1] = Inhibition of pig pancreatic cholesterol esterase preincubated for 5 mins by spectrophotometry; set-up: species or system Sus scrofa
In short: (§1)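 Porcine CEase in 100 mM sodium phosphate, 100 mM NaCl, pH 7.0, with 6 mM taurocholate (final), 3% acetonitrile, 3% DMSO. Inhibitor pre-mixed with 200 µM pNPB for 5 min at 25 °C. Reaction started with enzyme (10 ng/mL final), A405 followed for 6 min. Rates taken from linear steady-state turnover. Duplicates at five inhibitor concentrations. Residual activity at infinite [I] and IC50 come from non-linear regression of rate versus [I].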

Sus scrofa [2] = organism: Sus scrofa; assay: Inhibition of pig pancreatic cholesterol esterase assessed as residual enzyme activity at infinite compound concentration preincubated for 5 mins by spectrophotometry; in short: as §1
[3] = Selectivity ratio of IC50 for Electrophorus electricus acetylcholinesterase to IC50 for pig cholesterol esterase
In short: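 IC50 ratio taken between two assays. AChE: E. electricus enzyme, 15 min preincubation, ATCh 500 µM with DTNB, read at 412 nm, pH 7.3. Porcine CEase: 10 ng/mL, 5 min preincubation of inhibitor with substrate, pNPB 200 µM with taurocholate 6 mM, read at 405 nm, pH 7.0.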

Sus scrofa [4] = organism: Sus scrofa; assay: Ratio of binding affinity to free pig pancreatic cholesterol esterase to binding affinity to substrate-bound pig pancreatic cholesterol esterase
In short: (§2)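 Porcine CEase, pNPB hydrolysis read at 405 nm, 25 °C, pH 7.0 phosphate/NaCl buffer with 6 mM taurocholate. Quadruplicates covered five inhibitor levels (2–10 µM) crossed with five substrate levels (100–300 µM), after a 5 min preincubation. The uninhibited rate at 200 µM substrate was set to 100%. Ki, α and β come from replots of specific velocity using σ/[1+σ], with σ = [S]/Km and a separately determined Km.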

[5] = Mixed inhibition of pig pancreatic cholesterol esterase preincubated for 5 mins by specific velocity plot analysis; set-up: species or system Sus scrofa; in short: as §2

Acetylcholinesterase, sequence (O42275 whole entry): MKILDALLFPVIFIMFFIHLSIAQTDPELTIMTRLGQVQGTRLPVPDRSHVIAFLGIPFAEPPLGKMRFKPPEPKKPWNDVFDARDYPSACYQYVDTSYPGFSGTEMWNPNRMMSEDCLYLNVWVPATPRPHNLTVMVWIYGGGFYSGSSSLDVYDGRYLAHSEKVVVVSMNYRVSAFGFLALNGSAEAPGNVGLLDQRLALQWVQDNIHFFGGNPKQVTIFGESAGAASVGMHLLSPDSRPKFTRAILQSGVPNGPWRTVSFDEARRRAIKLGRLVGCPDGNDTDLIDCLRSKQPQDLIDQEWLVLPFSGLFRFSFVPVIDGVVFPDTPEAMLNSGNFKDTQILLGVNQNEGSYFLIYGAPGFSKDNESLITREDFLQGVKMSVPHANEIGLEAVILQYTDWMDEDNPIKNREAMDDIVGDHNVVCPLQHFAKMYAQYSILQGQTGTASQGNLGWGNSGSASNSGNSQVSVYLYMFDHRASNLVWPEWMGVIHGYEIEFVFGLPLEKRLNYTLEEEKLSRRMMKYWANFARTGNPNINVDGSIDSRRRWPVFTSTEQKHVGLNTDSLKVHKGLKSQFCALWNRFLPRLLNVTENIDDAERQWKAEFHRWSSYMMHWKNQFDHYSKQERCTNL

CCCc1ccccc1NC(=O)[C@H](Cc1ccccc1)NC(=O)c1ccc(/C=C2\SC(=O)NC2=O)cc1
IC50 (Acetylcholinesterase): 14 µM | IC50 [1]: 40 µM

CCCc1ccccc1NC(=O)[C@H](CO)NC(=O)c1ccc(/C=C2\SC(=O)NC2=O)cc1
IC50 (Acetylcholinesterase): > 100 µM | IC50 [1]: 5.7 µM | Activity (Sus scrofa [2]): 12% | Ratio IC50 [3]: > 15

CCCc1ccccc1NC(=O)[C@H](CO)NC(=O)c1ccc(/C=C2\SC(=S)NC2=O)cc1
IC50 (Acetylcholinesterase): > 100 µM | IC50 [1]: 31 µM

CCCc1ccccc1NC(=O)[C@H](COC(C)(C)C)NC(=O)c1ccc(/C=C2\SC(=O)NC2=O)cc1
IC50 (Acetylcholinesterase): 66 µM | IC50 [1]: 85 µM

CCCc1ccccc1OCC(O)COc1ccc(/C=C2\SC(=S)NC2=O)cc1 (racemic)
IC50 (Acetylcholinesterase): 5.14 µM | Ratio (Sus scrofa [4]): 5.5 | IC50 [1]: 1.76 µM | Ki [5]: 1.22 µM | Activity (Sus scrofa [2]): 18%

O=C1NC(=O)/C(=C/c2ccc(C(=O)O)cc2)S1
IC50 (Acetylcholinesterase): > 100 µM | IC50 [1]: > 100 µM

CCCc1ccccc1NC(=O)[C@H](Cc1ccc(O)cc1)NC(=O)c1ccc(/C=C2\SC(=S)NC2=O)cc1
IC50 (Acetylcholinesterase): 57 µM | IC50 [1]: 14.5 µM

CCCc1ccccc1NC(=O)[C@H](COC(C)(C)C)NC(=O)c1ccc(/C=C2\SC(=S)NC2=O)cc1
IC50 (Acetylcholinesterase): 21.6 µM | IC50 [1]: 6.07 µM

O=C1NC(=O)/C(=C/c2ccccc2)S1
IC50 (Acetylcholinesterase): > 100 µM | IC50 [1]: > 100 µM

CCCc1ccccc1NC(=O)[C@H](C)NC(=O)c1ccc(/C=C2\SC(=S)NC2=O)cc1
IC50 (Acetylcholinesterase): > 100 µM | IC50 [1]: 50 µM

CCCc1ccccc1NC(=O)[C@H](Cc1ccccc1)NC(=O)c1ccc(/C=C2\SC(=S)NC2=O)cc1
IC50 (Acetylcholinesterase): 43 µM | IC50 [1]: 40 µM

CCCc1ccccc1NC(=O)[C@H](C)NC(=O)c1ccc(/C=C2\SC(=O)NC2=O)cc1
IC50 (Acetylcholinesterase): > 100 µM | IC50 [1]: 54 µM

CCCc1ccccc1OCC(O)COc1ccc(/C=C2\SC(=O)NC2=O)cc1 (racemic)
IC50 (Acetylcholinesterase): > 100 µM | IC50 [1]: 5.89 µM | Activity (Sus scrofa [2]): 17% | Ratio IC50 [3]: > 15

O=C1NC(=S)S/C1=C\c1ccc(C(=O)O)cc1
IC50 (Acetylcholinesterase): > 100 µM | IC50 [1]: > 100 µM

CCCc1ccccc1NC(=O)[C@H](COCc1ccccc1)NC(=O)c1ccc(/C=C2\SC(=S)NC2=O)cc1
IC50 (Acetylcholinesterase): 25 µM | IC50 [1]: 1.44 µM | Activity (Sus scrofa [2]): 25% | Ratio IC50 [3]: 17
